Assay results collected from several papers.
CDK2 with cyclin E1: Cyclin-dependent kinase 2, with cyclin E1 (CDK2, Homo sapiens, UniProt P24941)
CTSB: Cathepsin B (CTSB, Homo sapiens, UniProt P07858)

CC(C)C[C@H]1C(=O)N2CCC[C@H]2[C@]2(O)O[C@](NC(=O)[C@@H]3C=C4c5cccc6[nH]c(Br)c(c56)C[C@H]4N(C)C3)(C(C)C)C(=O)N12 — IC50 (5-hydroxytryptamine receptor 7 (HTR7, Homo sapiens, UniProt P34969); cAMP, antagonist): 0.08 µM
COc1c(-c2ccccc2)oc2c(ccc3occc32)c1=O — IC50 (CDK2 with cyclin E1; enzyme activity, inhibitor, ADP detection): > 10 µM
O=c1c(O)c(-c2cc(O)c(O)c(O)c2)oc2cc(O)cc(O)c12 — IC50 (Genome polyprotein, protease (ZIKV, UniProt A0A024B7W1); enzyme activity, inhibitor, FRET; pH 7): 22 µM
N=C1CCCN1Cc1[nH]c(=O)[nH]c(=O)c1Br — IC50 (Thymidine phosphorylase (Homo sapiens, UniProt P19971); enzyme activity, inhibitor): 0.0027 µM
CC1=NCCc2c1[nH]c1cc(O)ccc21 — IC50 (Receptor-type tyrosine-protein phosphatase C (PTPRC, Homo sapiens, UniProt P08575); enzyme activity, inhibitor, fluorescence): 14 µM
CC(=O)c1cc(O)c2ccccc2c1O — IC50 (Genome polyprotein, methyltransferase (ZIKV, UniProt A0A024B7W1); enzyme activity, inhibitor, TR-FRET): 12.9 µM
C[C@H]1COCCN1c1nc(NCc2cccnc2C(F)(F)F)c2cccnc2n1 — IC50 (Sodium channel protein type 5 subunit alpha (SCN5A, Homo sapiens, UniProt Q14524); ion current, inhibitor): > 33 µM
CC(C)C[C@H](NC(=O)[C@H]1O[C@@H]1C(=O)O)C(=O)NCCCCN=C(N)N — IC50 (CTSB; enzyme activity, inhibitor): 0.004 µM
Nc1ncnc2c1ncn2[C@@H]1O[C@H](COP(=O)(O)OP(=O)(O)OP(=O)(O)O)[C@@H](O)[C@H]1O — IC50 (Heat shock cognate 71 kDa protein (HSPA8, Homo sapiens, UniProt P11142); ligand displacement, FP): 0.2 µM
C[C@H](N)Cn1ncc2ccc3c(c21)CCCO3 — IC50 (5-hydroxytryptamine receptor 6 (HTR6, Homo sapiens, UniProt P50406); ligand displacement, radioligand): 19.6 µM
N#Cc1cc(F)cc(NS(=O)(=O)c2ccc(S(=O)(=O)F)c3c2CCCC3)c1 — IC50 (RALB (Homo sapiens, UniProt P11234, Y82F); cell-free assay, inhibitor, fluorescence): 69 µM
CC(C)N(C)[C@@H]1CC[C@H](N2CC[C@H](NC(=O)c3cccc(C(F)(F)F)c3)C2=O)[C@H](CS(=O)(=O)C(C)C)C1 — IC50 (C-C chemokine receptor type 2 (CCR2, Homo sapiens, UniProt P41597); cell-free assay): 0.0003 µM
O=c1cc(-c2ccccc2)oc2c1ccc1occc12 — IC50 (CDK2 with cyclin E1; enzyme activity, inhibitor, ADP detection): 7.9 µM
O=c1c2ccccc2[nH]c(=S)n1-c1ccccc1 — IC50 (CTSB; enzyme activity, inhibitor): 76.7 µM
